# Measured values reported in ChEMBL document CHEMBL1153881, “The influence of an ethylene spacer on the 5-HT(1A) and 5-HT(2A) receptor affinity of arylpiperazine derivatives of amides with N-acylated amino acids and 3-differently substituted pyrrolidine-2,5-diones” (Eur J Med Chem, 2009).
# How the values were obtained:
# [1] = biological target: T1, 5-hydroxytryptamine receptor 1A (Rattus norvegicus, UniProt P19327); experiment: Displacement of [3H]8-OH-DPAT from 5HT1A receptor in rat hippocampal membrane; assay type: cell membranes, Hippocampus
# T1 sequence (P19327 whole entry): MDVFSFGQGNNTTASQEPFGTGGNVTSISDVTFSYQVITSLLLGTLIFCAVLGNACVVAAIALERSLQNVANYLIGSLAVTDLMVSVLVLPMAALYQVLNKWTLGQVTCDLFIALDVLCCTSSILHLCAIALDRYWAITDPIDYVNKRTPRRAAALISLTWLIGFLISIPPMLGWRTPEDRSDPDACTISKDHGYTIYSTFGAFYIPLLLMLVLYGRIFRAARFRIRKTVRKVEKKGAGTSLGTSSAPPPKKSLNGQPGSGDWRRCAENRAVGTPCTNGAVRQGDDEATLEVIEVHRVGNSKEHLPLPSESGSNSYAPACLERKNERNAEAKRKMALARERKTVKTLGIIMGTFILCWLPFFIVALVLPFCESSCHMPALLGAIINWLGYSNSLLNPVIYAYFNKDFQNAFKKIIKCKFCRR
# How it was run: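 Native receptor in rat hippocampal membranes, labelled with [3H]-8-OH-DPAT (170 Ci/mmol) and displaced by the compounds, which were tested without further purification. Screening used two compound concentrations. Full binding curves used 7–9 concentrations, each run in triplicate, and Ki was derived from inhibition of binding.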
# [2] = biological target: 5-hydroxytryptamine receptor 2A (Rattus norvegicus, UniProt P14842); experiment: Displacement of [3H]ketanserin from 5HT2A receptor in rat cortical membrane; assay type: cell membranes
# Sequence of 5-hydroxytryptamine receptor 2A (P14842 whole entry): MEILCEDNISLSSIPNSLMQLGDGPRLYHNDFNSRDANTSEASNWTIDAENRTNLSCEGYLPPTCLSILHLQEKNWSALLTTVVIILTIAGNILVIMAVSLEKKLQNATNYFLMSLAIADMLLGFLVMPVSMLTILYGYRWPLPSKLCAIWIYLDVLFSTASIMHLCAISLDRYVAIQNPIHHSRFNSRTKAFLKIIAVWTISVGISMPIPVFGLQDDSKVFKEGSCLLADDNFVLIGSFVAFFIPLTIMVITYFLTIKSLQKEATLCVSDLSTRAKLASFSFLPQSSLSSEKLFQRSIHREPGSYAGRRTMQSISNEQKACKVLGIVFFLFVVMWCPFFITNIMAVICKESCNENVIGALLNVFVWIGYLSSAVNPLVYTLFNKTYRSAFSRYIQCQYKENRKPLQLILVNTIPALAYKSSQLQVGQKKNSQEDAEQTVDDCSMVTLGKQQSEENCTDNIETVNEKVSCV
Compound,Ki [1] [nM],Ki [2] [nM]
O=C1CC2(CCCCC2)C(=O)N1CCN1CCN(c2cccc(Cl)c2)CC1,4.3,15
COc1ccccc1N1CCN(CCN2C(=O)C[C@H](NC(=O)C34CC5CC(CC(C5)C3)C4)C2=O)CC1,579,4800
COc1ccccc1N1CCN(CCNC(=O)[C@@H]2CCCN2C(C)=O)CC1,6600,8600
COc1ccccc1N1CCN(CCN2C(=O)CCC2=O)CC1,2090,17600
COc1ccccc1N1CCN(CCCN2C(=O)C[C@H](NC(=O)CC3CC4CCC3C4)C2=O)CC1 (stereo partly drawn),40,
COc1ccccc1N1CCN(CCNC(=O)[C@@H]2CCCN2C(=O)C2CCCCC2)CC1,3550,2330
COc1ccccc1N1CCN(CCCCNC(=O)[C@@H]2CCCN2C(=O)C2CCCCC2)CC1,19,990
O=C(NCCCCN1CCN(c2cccc(Cl)c2)CC1)[C@@H]1CCC(=O)N1C(=O)C1CCCCC1,111,163
COc1ccccc1N1CCN(CCCCN2C(=O)C[C@H](NC(C)=O)C2=O)CC1,69,
COc1ccccc1N1CCN(CCN2C(=O)CC3(CCCCC3)C2=O)CC1,5.7,254
O=C(NCCN1CCN(c2cccc(Cl)c2)CC1)[C@@H]1CCC(=O)N1C(=O)C1CCCCC1,8520,3260
COc1ccccc1N1CCN(CCCCNC(=O)[C@@H]2CCCN2C(=O)C23CC4CC(CC(C4)C2)C3)CC1,3,503
O=C(NCCN1CCN(c2cccc(Cl)c2)CC1)[C@@H]1CCCN1C(=O)C1CCCC1,2010,357
O=C(N[C@H]1CC(=O)N(CCN2CCN(c3cccc(Cl)c3)CC2)C1=O)c1ccccc1,10000,1740
COc1ccccc1N1CCN(CCCCNC(=O)[C@@H]2CCC(=O)N2C(=O)C2CCCCC2)CC1,17,
COc1ccccc1N1CCN(CCNC(=O)[C@@H]2CCCN2C(=O)C23CC4CC(CC(C4)C2)C3)CC1,350,1920
O=C(N[C@H]1CC(=O)N(CCCCN2CCN(c3cccc(Cl)c3)CC2)C1=O)c1ccccc1,41,75
COc1ccccc1N1CCN(CCCN2C(=O)C[C@H](NC(C)=O)C2=O)CC1,480,

Compound,Ki [1] [nM],Ki [2] [nM]
COc1ccccc1N1CCN(CCCN2C(=O)C[C@H](NC(=O)C3CCCCC3)C2=O)CC1,230,
O=C(N[C@H]1CC(=O)N(CCN2CCN(c3cccc(Cl)c3)CC2)C1=O)C1CCCCC1,3780,1410
COc1ccccc1N1CCN(CCCNC(=O)[C@@H]2CCCN2C(C)=O)CC1,580,3140
COc1ccccc1N1CCN(CCCNC(=O)[C@@H]2CCC(=O)N2C(=O)c2ccccc2)CC1,390,
COc1ccccc1N1CCN(CCN2C(=O)C[C@H](NC(=O)C3CCCCC3)C2=O)CC1,7440,7340
COc1ccccc1N1CCN(CCCN2C(=O)C[C@H](NC(=O)C34CC5CC(CC(C5)C3)C4)C2=O)CC1,63,
O=C(N[C@H]1CC(=O)N(CCCN2CCN(c3cccc(Cl)c3)CC2)C1=O)C1CCCCC1,360,92
O=C1CCC(=O)N1CCN1CCN(c2cccc(Cl)c2)CC1,3670,2120
COc1ccccc1N1CCN(CCN2C(=O)CC(C3CCCCC3)C2=O)CC1 (stereo not drawn),24,868
O=C(NCCCN1CCN(c2cccc(Cl)c2)CC1)[C@@H]1CCC(=O)N1C(=O)C1CCCCC1,1730,800
O=C(NCCCCN1CCN(c2cccc(Cl)c2)CC1)[C@@H]1CCCN1C(=O)c1ccccc1,78,128
COc1ccccc1N1CCN(CCN2C(=O)CC(NC(C)=O)C2=O)CC1 (stereo not drawn),7590,5680
COc1ccccc1N1CCN(CCNC(=O)[C@@H]2CCC(=O)N2C(=O)c2ccccc2)CC1,1510,8710
COc1ccccc1N1CCN(CCN2C(=O)C[C@H](NC(=O)CC3CC4CCC3C4)C2=O)CC1 (stereo partly drawn),497,12400
COc1ccccc1N1CCN(CCNC(=O)[C@@H]2CCC(=O)N2C(=O)C2CCCCC2)CC1,1000,14900
O=C1CC(C2CCCCC2)C(=O)N1CCN1CCN(c2cccc(Cl)c2)CC1 (stereo not drawn),227,137
O=C(NCCN1CCN(c2cccc(Cl)c2)CC1)[C@@H]1CCCN1C(=O)c1ccccc1,1950,1300
